Measured values from ChEMBL document CHEMBL4118244, “Design, synthesis and biological evaluation of benzofuran appended benzothiazepine derivatives as inhibitors of butyrylcholinesterase and antimicrobial agents” (Bioorg Med Chem, 2018).
pIC50: −log10 of the molar value. ≈ marks a conversion by molar mass, not a printed value. Calls of active or inactive are those of the source. The rule behind the calls is not given here.

Key:
[1] = system: Staphylococcus epidermidis; assay: Antibacterial activity against Staphylococcus epidermidis ATCC 12228; assay type: functional
Salmonella paratyphi [2] = assay: Antibacterial activity against Salmonella paratyphi A serotype ATCC 5702 assessed as diameter of inhibition zone at 200 ug per disc after 24 hrs by agar disc diffusion method; assay type: functional, Salmonella enterica subsp. enterica serovar Paratyphi A; conditions: Salmonella enterica, ATCC 5702, 24 h; read-out: DIZ
Summary of the method: (§1)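 Agar disc diffusion. Compounds at 20 mg mL⁻¹ in DMSO, filter-sterilised. 100 µL of 10⁸ CFU mL⁻¹ bacteria spread on nutrient agar. 6 mm discs carried 10 µl (200 µg per disc), with DMSO discs as negative control. Incubation 24 h at 37 °C. Read-out is inhibition zone diameter, mean of 3 repeats (±1 mm).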

Pseudomonas aeruginosa [3] = assay: Antibacterial activity against Pseudomonas aeruginosa ATCC 27853; assay type: functional
Aspergillus brasiliensis [4] = assay: Antifungal activity against Aspergillus brasiliensis PTCC 5011; assay type: functional
Proteus vulgaris [5] = assay: Antibacterial activity against Proteus vulgaris PTCC 1182 assessed as diameter of inhibition zone at 200 ug per disc after 24 hrs by agar disc diffusion method; assay type: functional; conditions: PTCC 1182, 24 h, read-out: DIZ; summary of the method: as §1
Staphylococcus aureus [6] = assay: Antibacterial activity against Staphylococcus aureus ATCC 29737; assay type: functional
Salmonella paratyphi [7] = assay: Antibacterial activity against Salmonella paratyphi A serotype ATCC 5702; assay type: functional, Salmonella enterica subsp. enterica serovar Paratyphi A; conditions: Salmonella enterica
Shigella dysenteriae [8] = assay: Antibacterial activity against Shigella dysenteriae PTCC 1188; assay type: functional
Escherichia coli [9] = assay: Antibacterial activity against Escherichia coli ATCC 10536 assessed as diameter of inhibition zone at 200 ug per disc after 24 hrs by agar disc diffusion method; assay type: functional; conditions: ATCC 10536, 24 h, read-out: DIZ; summary of the method: as §1
Cholinesterase = Cholinesterase (Equus caballus, UniProt P81908); assay: Inhibition of equine serum BChE using butyrylthiocholine iodide as substrate pretreated for 15 mins followed by substrate addition measured for 6 mins by Ellman's method
Chain of Cholinesterase (P81908 whole entry): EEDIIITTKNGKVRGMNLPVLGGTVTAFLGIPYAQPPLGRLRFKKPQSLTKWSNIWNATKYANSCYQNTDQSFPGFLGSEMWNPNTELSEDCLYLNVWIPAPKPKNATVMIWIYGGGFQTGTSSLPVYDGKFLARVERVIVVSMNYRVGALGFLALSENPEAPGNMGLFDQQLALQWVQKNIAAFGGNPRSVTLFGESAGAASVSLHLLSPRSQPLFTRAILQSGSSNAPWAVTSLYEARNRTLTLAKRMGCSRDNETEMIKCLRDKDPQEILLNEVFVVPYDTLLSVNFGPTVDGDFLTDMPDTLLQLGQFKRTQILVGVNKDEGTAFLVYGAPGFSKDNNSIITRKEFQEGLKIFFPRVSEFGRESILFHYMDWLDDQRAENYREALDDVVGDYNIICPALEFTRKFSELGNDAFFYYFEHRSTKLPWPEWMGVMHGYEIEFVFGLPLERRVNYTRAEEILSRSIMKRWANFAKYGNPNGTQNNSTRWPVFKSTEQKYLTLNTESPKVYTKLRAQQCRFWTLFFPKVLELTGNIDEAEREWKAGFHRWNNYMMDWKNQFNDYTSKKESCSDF
Summary of the method: (§2)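 Ellman spectrophotometric assay in 0.1 M phosphate buffer pH 8.0 with DTNB, 25 °C. AChE (electric eel, Type V-S) or BChE was preincubated 15 min with compound before adding acetylthiocholine iodide or butyrylthiocholine iodide, respectively. Absorbance change at 412 nm was read for 6 min. Five concentrations were tested in triplicate, corrected by a nonenzymatic blank, with a no-inhibitor reference.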

Bacillus spizizenii [10] = assay: Antibacterial activity against Bacillus subtilis ATCC 6633; assay type: functional
Candida albicans [11] = assay: Antifungal activity against Candida albicans ATCC 10231; assay type: functional
Bacillus spizizenii [12] = assay: Antibacterial activity against Bacillus subtilis ATCC 6633 assessed as diameter of inhibition zone at 200 ug per disc after 24 hrs by agar disc diffusion method; assay type: functional; conditions: ATCC 6633, 24 h, read-out: DIZ; summary of the method: as §1
Candida albicans [13] = assay: Antifungal activity against Candida albicans ATCC 10231 assessed as diameter of inhibition zone at 200 ug per disc after 48 hrs by agar disc diffusion method; assay type: functional; conditions: ATCC 10231, 48 h, read-out: DIZ
Summary of the method: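 Yeast tested by agar disc diffusion. Compounds at 20 mg mL⁻¹ in DMSO, filter-sterilised. 6 mm discs carried 10 µl (200 µg per disc), with DMSO discs as negative control. Incubation 48 h at 30 °C. Zone diameter was averaged over 3 repeats (±1 mm).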

Staphylococcus aureus [14] = assay: Antibacterial activity against Staphylococcus aureus ATCC 29737 assessed as diameter of inhibition zone at 200 ug per disc after 24 hrs by agar disc diffusion method; assay type: functional; conditions: ATCC 29737, 24 h, read-out: DIZ; summary of the method: as §1
[15] = system: Staphylococcus epidermidis; assay: Antibacterial activity against Staphylococcus epidermidis ATCC 12228 assessed as diameter of inhibition zone at 200 ug per disc after 24 hrs by agar disc diffusion method; assay type: functional; conditions: ATCC 12228, 24 h, read-out: DIZ; summary of the method: as §1
Escherichia coli [16] = assay: Antibacterial activity against Escherichia coli ATCC 10536; assay type: functional
Aspergillus niger [17] = assay: Antifungal activity against Aspergillus niger ATCC 16404; assay type: functional
Aspergillus niger [18] = assay: Antifungal activity against Aspergillus niger ATCC 16404 assessed as diameter of inhibition zone at 200 ug per disc after 72 hrs by agar disc diffusion method; assay type: functional; conditions: ATCC 16404, 72 h, read-out: DIZ
Summary of the method: (§3)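 Agar disc diffusion against mold. Compounds at 20 mg mL⁻¹ in DMSO, filter-sterilised. 6 mm discs carried 10 µl (200 µg per disc), with DMSO discs as negative control. Incubation 72 h at 30 °C. Read-out is growth inhibition zone diameter, mean of 3 repeats (±1 mm).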

Proteus vulgaris [19] = assay: Antibacterial activity against Proteus vulgaris PTCC 1182; assay type: functional
Shigella dysenteriae [20] = assay: Antibacterial activity against Shigella dysenteriae PTCC 1188 assessed as diameter of inhibition zone at 200 ug per disc after 24 hrs by agar disc diffusion method; assay type: functional; conditions: PTCC 1188, 24 h, read-out: DIZ; summary of the method: as §1
Klebsiella pneumoniae [21] = assay: Antibacterial activity against Klebsiella pneumoniae ATCC 10031; assay type: functional
Pseudomonas aeruginosa [22] = assay: Antibacterial activity against Pseudomonas aeruginosa ATCC 27853 assessed as diameter of inhibition zone at 200 ug per disc after 24 hrs by agar disc diffusion method; assay type: functional; conditions: ATCC 27853, 24 h, read-out: DIZ; summary of the method: as §1
Aspergillus brasiliensis [23] = assay: Antifungal activity against Aspergillus brasiliensis PTCC 5011 assessed as diameter of inhibition zone at 200 ug per disc after 72 hrs by agar disc diffusion method; assay type: functional; conditions: PTCC 5011, 72 h, read-out: DIZ; summary of the method: as §3
[24] = biological target: Acetylcholinesterase (Electrophorus electricus) (UniProt O42275); assay: Inhibition of electric eel AChE using acetylthiocholine iodide as substrate pretreated for 15 mins followed by substrate addition measured for 6 mins by Ellman's method; summary of the method: as §2
Chain of Acetylcholinesterase (Electrophorus electricus) (O42275 24-633 limits assumed): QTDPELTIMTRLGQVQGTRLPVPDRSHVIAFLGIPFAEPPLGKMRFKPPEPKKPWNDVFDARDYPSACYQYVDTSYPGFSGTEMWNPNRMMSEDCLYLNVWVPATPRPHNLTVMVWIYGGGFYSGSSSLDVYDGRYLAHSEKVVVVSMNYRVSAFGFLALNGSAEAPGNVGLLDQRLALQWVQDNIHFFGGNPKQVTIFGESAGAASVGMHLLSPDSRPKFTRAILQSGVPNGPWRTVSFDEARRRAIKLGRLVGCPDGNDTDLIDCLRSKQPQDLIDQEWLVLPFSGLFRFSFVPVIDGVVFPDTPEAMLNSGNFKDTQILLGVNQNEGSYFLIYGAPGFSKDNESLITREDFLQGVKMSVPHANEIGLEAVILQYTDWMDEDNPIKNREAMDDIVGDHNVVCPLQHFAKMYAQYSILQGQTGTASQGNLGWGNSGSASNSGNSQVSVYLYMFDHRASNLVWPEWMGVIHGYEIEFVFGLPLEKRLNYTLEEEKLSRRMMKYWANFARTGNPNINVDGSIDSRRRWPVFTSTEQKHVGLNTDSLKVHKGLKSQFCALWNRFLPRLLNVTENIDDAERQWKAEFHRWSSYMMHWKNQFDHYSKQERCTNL

Klebsiella pneumoniae [25] = assay: Antibacterial activity against Klebsiella pneumoniae ATCC 10031 assessed as diameter of inhibition zone at 200 ug per disc after 24 hrs by agar disc diffusion method; assay type: functional; conditions: ATCC 10031, 24 h, read-out: DIZ; summary of the method: as §1

SMILES | MIC [1] | zone of inhibition at 200 µg/disc (Salmonella paratyphi [2]) [mm] | MIC (Pseudomonas aeruginosa [3]) | MIC (Aspergillus brasiliensis [4]) | zone of inhibition at 200 µg/disc (Proteus vulgaris [5]) [mm] | MIC (Staphylococcus aureus [6]) | MIC (Salmonella paratyphi [7]) [µg/mL] | MIC (Shigella dysenteriae [8]) | zone of inhibition at 200 µg/disc (Escherichia coli [9]) [mm] | MIC (Bacillus spizizenii [10]) | MIC (Candida albicans [11]) | zone of inhibition at 200 µg/disc (Bacillus spizizenii [12]) [mm] | zone of inhibition at 200 µg/disc (Candida albicans [13]) [mm] | zone of inhibition at 200 µg/disc (Staphylococcus aureus [14]) [mm] | zone of inhibition at 200 µg/disc [15] [mm] | MIC (Escherichia coli [16]) | MIC (Aspergillus niger [17]) | zone of inhibition at 200 µg/disc (Aspergillus niger [18]) [mm] | MIC (Proteus vulgaris [19]) | zone of inhibition at 200 µg/disc (Shigella dysenteriae [20]) [mm] | further results
O=[N+]([O-])c1cccc(C2CC(c3cc4cc(Br)ccc4o3)=Nc3ccccc3S2)c1 (configuration not stated) | inactive | 23 | inactive | 0.5 µg/mL (≈ 1.04 µM) | < 6 | inactive | 0.5 (≈ 1.04 µM) | inactive | < 6 | 12.5 µg/mL (≈ 26.1 µM) | inactive | 19 | < 6 | < 6 | < 6 | inactive | 0.25 µg/mL (≈ 0.522 µM) | 20 | inactive | < 6 | IC50 (Cholinesterase): Not Active; MIC (Klebsiella pneumoniae [21]): inactive; zone of inhibition at 200 µg/disc (Pseudomonas aeruginosa [22]): < 6 mm; zone of inhibition at 200 µg/disc (Aspergillus brasiliensis [23]): 23 mm; inhibition [24]: inactive; zone of inhibition at 200 µg/disc (Klebsiella pneumoniae [25]): < 6 mm
Fc1ccccc1C1CC(c2cc3cc(Br)ccc3o2)=Nc2ccccc2S1 (configuration not stated) | 5 µg/mL (≈ 11.1 µM) | 11 | 50 µg/mL (≈ 111 µM) | inactive | < 6 | 5 µg/mL (≈ 11.1 µM) | 50 (≈ 111 µM) | inactive | < 6 | inactive | 25 µg/mL (≈ 55.3 µM) | < 6 | 13 | 10 | 9 | inactive | inactive | < 6 | inactive | < 6 | pIC50 (Cholinesterase; read-out: IC50): 4.86; MIC (Klebsiella pneumoniae [21]): inactive; zone of inhibition at 200 µg/disc (Pseudomonas aeruginosa [22]): 15 mm; zone of inhibition at 200 µg/disc (Aspergillus brasiliensis [23]): < 6 mm; inhibition [24]: inactive; zone of inhibition at 200 µg/disc (Klebsiella pneumoniae [25]): < 6 mm
